Experimental data: ChEMBL document CHEMBL3774374, “The Effect of Small Molecules on Sterol Homeostasis: Measuring 7-Dehydrocholesterol in Dhcr7-Deficient Neuro2a Cells and Human Fibroblasts” (J Med Chem, 2016)
Calls of active or inactive are those of the source. The rule behind the calls is not given here.

Assays:
[1] = target: T1, 3-beta-hydroxysteroid-Delta(8),Delta(7)-isomerase (Mus musculus) (UniProt P70245); test: Inhibition of delta 8-7 isomerase in Dhcr7-deficient mouse Neuro2a cells assessed as decrease in 7-DHC levels at 1 uM by LC-MS/GC-MS analysis; format: cell-based
T1 sequence (whole entry): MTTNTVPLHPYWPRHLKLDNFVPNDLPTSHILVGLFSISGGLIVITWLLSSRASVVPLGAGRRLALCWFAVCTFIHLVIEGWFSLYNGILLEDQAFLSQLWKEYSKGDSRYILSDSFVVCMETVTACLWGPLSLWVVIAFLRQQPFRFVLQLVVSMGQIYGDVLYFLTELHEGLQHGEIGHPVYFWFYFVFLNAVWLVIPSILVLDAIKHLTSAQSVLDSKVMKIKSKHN
Outline: (§1)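 Dhcr7-deficient Neuro2a cells (13000/well, 0.5% FBS medium) on predeposited compound, 24 h at 37 °C. Hoechst-stained and imaged to count cells. Lysed in methanol containing isotope-labelled sterol standards, derivatized with PTAD 20 min at RT, then isocratic C18 UPLC-MS/SRM. Remaining extract silylated with BSTFA for GC-MS, quantified against d7-cholesterol. Follow-up runs in triplicate.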

[2] = target: T2, Delta(24)-sterol reductase (Homo sapiens) (UniProt Q15392); test: Inhibition of DR24 in human SLOS fibroblasts assessed as decrease in 7-DHC levels at 10 nM after 5 days by LC-MS/GC-MS analysis
T2 sequence (whole entry): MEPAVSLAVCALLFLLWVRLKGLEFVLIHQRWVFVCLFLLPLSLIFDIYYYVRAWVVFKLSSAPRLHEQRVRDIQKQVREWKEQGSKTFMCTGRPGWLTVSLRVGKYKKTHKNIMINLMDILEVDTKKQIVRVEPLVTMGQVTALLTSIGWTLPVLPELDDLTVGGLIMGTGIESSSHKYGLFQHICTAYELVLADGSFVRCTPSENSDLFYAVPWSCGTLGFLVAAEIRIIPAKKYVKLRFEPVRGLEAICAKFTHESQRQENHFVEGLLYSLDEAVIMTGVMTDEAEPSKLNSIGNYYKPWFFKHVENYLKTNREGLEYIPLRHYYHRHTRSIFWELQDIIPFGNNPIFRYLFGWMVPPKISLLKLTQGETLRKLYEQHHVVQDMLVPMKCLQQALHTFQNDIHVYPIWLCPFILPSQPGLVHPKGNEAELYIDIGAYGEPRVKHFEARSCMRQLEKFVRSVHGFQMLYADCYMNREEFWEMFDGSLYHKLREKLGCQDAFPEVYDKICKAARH
Outline: (§2)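 SLOS patient skin fibroblasts (passage 8–20) grown in 96-well plates in delipidated serum with compound for 5 days; three different SLOS lines. Sterols quantified by PTAD-derivatized UPLC-MS plus GC-MS; 7-DHC expressed as percentage of untreated cells.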

[3] = Cytotoxicity against human SLOS fibroblasts at 5 uM after 5 days by Cell Titer assay; format: cell-based; conditions: fibroblast, 120 h
[4] = target: T3, Delta(24)-sterol reductase (Mus musculus) (UniProt Q8VCH6); test: Inhibition of DR24 in Dhcr7-deficient mouse Neuro2a cells assessed as decrease in 7-DHC levels at 1 uM by LC-MS/GC-MS analysis; format: cell-based; outline: as §1
T3 sequence (whole entry): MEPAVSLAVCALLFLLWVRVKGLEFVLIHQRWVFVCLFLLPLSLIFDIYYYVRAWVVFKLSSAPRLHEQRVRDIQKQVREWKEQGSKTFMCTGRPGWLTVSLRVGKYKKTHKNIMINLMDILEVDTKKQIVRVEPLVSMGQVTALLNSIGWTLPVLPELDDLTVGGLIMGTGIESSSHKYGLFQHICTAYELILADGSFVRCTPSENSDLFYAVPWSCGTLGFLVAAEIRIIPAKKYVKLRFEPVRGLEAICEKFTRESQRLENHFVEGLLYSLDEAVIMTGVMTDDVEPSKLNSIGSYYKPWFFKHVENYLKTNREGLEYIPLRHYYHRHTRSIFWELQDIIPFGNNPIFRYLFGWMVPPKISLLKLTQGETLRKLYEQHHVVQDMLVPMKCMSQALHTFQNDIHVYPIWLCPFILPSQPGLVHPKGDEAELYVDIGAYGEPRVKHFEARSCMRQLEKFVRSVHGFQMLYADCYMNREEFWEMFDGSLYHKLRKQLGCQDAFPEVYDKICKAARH

Fibroblast = test: Decrease in cholesterol levels in human SLOS fibroblasts at 10 nM after 5 days by LC-MS/GC-MS analysis; format: functional, cell-based; outline: as §2
N2a [5] = test: Decrease in 7-DHC levels in Dhcr7-deficient mouse Neuro2a cells at 1 uM by LC-MS/GC-MS analysis; format: functional, cell-based; outline: as §1
[6] = target: T4, 3-hydroxy-3-methylglutaryl-coenzyme A reductase (Mus musculus) (UniProt Q01237); test: Inhibition of HMGCoA reductase in Dhcr7-deficient mouse Neuro2a cells assessed as decrease in 7-DHC levels at 1 uM by LC-MS/GC-MS analysis; format: cell-based; outline: as §1
T4 sequence (whole entry): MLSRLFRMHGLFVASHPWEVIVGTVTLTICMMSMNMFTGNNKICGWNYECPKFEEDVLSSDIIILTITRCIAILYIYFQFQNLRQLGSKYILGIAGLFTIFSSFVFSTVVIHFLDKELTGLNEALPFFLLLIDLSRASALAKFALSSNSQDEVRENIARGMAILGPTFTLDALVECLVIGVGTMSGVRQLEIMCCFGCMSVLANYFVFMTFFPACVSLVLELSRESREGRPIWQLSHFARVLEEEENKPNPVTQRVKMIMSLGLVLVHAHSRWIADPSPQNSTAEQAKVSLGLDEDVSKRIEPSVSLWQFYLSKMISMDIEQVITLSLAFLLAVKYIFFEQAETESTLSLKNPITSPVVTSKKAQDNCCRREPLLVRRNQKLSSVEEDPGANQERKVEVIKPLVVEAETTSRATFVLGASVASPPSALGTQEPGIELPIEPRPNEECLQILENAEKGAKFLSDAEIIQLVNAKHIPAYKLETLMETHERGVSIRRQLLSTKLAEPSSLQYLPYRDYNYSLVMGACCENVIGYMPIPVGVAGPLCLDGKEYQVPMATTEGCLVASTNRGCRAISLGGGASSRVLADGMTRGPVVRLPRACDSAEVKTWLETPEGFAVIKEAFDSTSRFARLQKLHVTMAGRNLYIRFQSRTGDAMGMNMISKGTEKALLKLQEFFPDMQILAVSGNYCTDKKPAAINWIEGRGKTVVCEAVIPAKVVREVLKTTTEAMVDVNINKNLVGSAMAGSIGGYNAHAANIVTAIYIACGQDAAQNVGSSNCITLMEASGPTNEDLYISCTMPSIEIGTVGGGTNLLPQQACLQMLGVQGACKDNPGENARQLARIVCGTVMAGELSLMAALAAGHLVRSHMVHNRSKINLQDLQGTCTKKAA

N2a [7] = test: Decrease in desmosterol levels in mouse Neuro2a cells by LC-MS analysis; format: functional, cell-based
Outline: (§3)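 Control Neuro2a cells (10000/well, 0.5% FBS) on compound, 24 h. Hoechst cell count, then methanol lysis with labelled standards (d7-7-DHC, 13C3-desmosterol, 13C3-lanosterol), PTAD derivatization 20 min at RT, UPLC-MS SRM. GC-MS of silylated extract for further sterols.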

N2a [8] = test: Decrease in lanosterol levels in mouse Neuro2a cells by LC-MS analysis; format: functional, cell-based; outline: as §3
[9] = target: T5, Lanosterol 14-alpha demethylase (Mus musculus, UniProt Q8K0C4); test: Inhibition of CYP51 in Dhcr7-deficient mouse Neuro2a cells assessed as decrease in 7-DHC levels at 1 uM by LC-MS/GC-MS analysis; format: cell-based
T5 sequence (Q8K0C4 whole entry): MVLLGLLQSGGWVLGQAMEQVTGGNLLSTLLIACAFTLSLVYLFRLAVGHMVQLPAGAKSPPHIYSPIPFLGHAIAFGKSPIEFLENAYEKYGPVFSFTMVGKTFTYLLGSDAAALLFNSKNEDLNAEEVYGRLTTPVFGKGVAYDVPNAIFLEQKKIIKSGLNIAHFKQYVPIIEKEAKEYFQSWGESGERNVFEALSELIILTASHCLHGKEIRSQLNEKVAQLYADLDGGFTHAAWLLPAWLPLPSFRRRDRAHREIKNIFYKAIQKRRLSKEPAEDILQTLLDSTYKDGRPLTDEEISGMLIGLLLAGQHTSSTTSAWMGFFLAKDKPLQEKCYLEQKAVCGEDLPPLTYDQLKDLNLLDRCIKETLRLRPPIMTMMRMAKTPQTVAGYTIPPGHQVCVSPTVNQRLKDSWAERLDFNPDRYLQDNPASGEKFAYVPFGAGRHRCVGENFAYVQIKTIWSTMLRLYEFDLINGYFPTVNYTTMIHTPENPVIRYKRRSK
Outline: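 Follow-up (verification) assay in 96-well plates, run as the 384-well screen, in triplicate, at varying compound concentrations. Cells counted by Hoechst imaging, washed with PBS, then lysed in MeOH with BHT/TPP and isotope standards (d7-Chol, d7-7-DHC, 13C3-Des, 13C3-Lan). Sterols derivatised with PTAD for 20 min at RT and quantified by C18 UPLC-MS (SRM). Remaining sample silylated with BSTFA and run on GC-MS, quantified against d7-Chol.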

[10] = target: T1, 3-beta-hydroxysteroid-Delta(8),Delta(7)-isomerase (Mus musculus); test: Inhibition of delta 8-7 isomerase in mouse Neuro2a cells assessed as decrease in 7-DHC levels at 1 uM by LC-MS/GC-MS analysis; format: cell-based; outline: as §3
[11] = target: T3, Delta(24)-sterol reductase (Mus musculus); test: Inhibition of DR24 in mouse Neuro2a cells assessed as decrease in 7-DHC levels at 1 uM by LC-MS/GC-MS analysis; format: cell-based; outline: as §3

Compound: OCCN1CCN(CCCN2c3ccccc3Sc3ccc(C(F)(F)F)cc32)CC1
- inhibition [1]: Active

Compound: C[C@]12CC[C@@H]3c4ccc(O)cc4C[C@@H](CCCCCCCCC[S+]([O-])CCCC(F)(F)C(F)(F)F)[C@H]3[C@@H]1CC[C@@H]2O (stereo not given in full) [FULVESTRANT]
- inhibition [2]: Active
- Activity [3]: Toxic
- inhibition [4]: Active
- Activity (Fibroblast): inactive

Compound: CCCC1O[C@@H]2C[C@H]3[C@@H]4CCC5=CC(=O)C=C[C@]5(C)[C@H]4[C@@H](O)C[C@]3(C)[C@]2(C(=O)CO)O1 (stereo not given in full)
- Activity (N2a [5]): Active

Compound: C[C@@H]1CC[C@H]2[C@@H](C)C(=O)O[C@@H]3O[C@@]4(C)CC[C@@H]1[C@]32OO4
- inhibition [6]: Active

Compound: CO[C@H]1O[C@@H]2O[C@@]3(C)CC[C@H]4[C@H](C)CC[C@@H]([C@H]1C)[C@@]24OO3
- 7-DHC decrease call (active/inactive) [6]: Active

Compound: CN1CCN(CCCN2c3ccccc3Sc3ccc(C(F)(F)F)cc32)CC1
- inhibition [4]: Active

Compound: CC(=O)[C@H]1CC[C@H]2[C@@H]3CCC4=CC(=O)CC[C@]4(C)[C@H]3CC[C@]12C
- inhibition [4]: Active

Compound: O=C(CCCN1CCC(O)(c2ccc(Cl)cc2)CC1)c1ccc(F)cc1
- Activity (N2a [7]): Active
- Activity (N2a [8]): Active

Compound: Clc1ccc(COC(Cn2ccnc2)c2ccc(Cl)cc2Cl)c(Cl)c1 (stereo not given) [MICONAZOLE]
- inhibition (INH) [9]: Active

Compound: O=c1n(CCCN2CCN(c3cccc(Cl)c3)CC2)nc2ccccn12
- Activity (N2a [7]): Active
- Activity (N2a [8]): Active

Compound: OCCN1CCN(CCCN2c3ccccc3Sc3ccc(Cl)cc32)CC1
- inhibition [4]: Active
- inhibition [1]: Active

Compound: CN1CCN(CCCN2c3ccccc3Sc3ccc(Cl)cc32)CC1
- inhibition [4]: Active
- inhibition [1]: Active

Compound: CN1CC[C@]2(c3cccc(O)c3)Cc3nc4ccccc4cc3C[C@H]2C1
- inhibition [4]: Active

Compound: CCN(CC)CCO[C@H]1CC[C@@]2(C)C(=CC[C@@H]3[C@@H]2CC[C@]2(C)C(=O)CC[C@@H]32)C1
- Activity (N2a [5]): Active

Compound: C[C@H]1c2cccc(O)c2C(=O)C2=C(O)[C@]3(O)C(=O)C(C(N)=O)=C(O)[C@@H](N(C)C)[C@@H]3[C@@H](O)[C@@H]21
- Activity (N2a [5]): Active

Compound: CC[C@H](C)C(=O)O[C@H]1C[C@@H](C)C=C2C=C[C@H](C)[C@H](CC[C@@H]3C[C@@H](O)CC(=O)O3)[C@H]21
- 7-DHC decrease call (active/inactive) [6]: Active

Compound: Clc1ccc(COC(Cn2ccnc2)c2ccc(Cl)cc2Cl)cc1 (stereo not given) [ECONAZOLE]
- inhibition (INH) [9]: Active

Compound: CC[C@H](C)C(=O)O[C@H]1C[C@H](O)C=C2C=C[C@H](C)[C@H](CC[C@@H](O)C[C@@H](O)CC(=O)O)[C@H]21
- 7-DHC decrease call (active/inactive) [6]: Active

Compound: Clc1ccccc1C(c1ccccc1)(c1ccccc1)n1ccnc1 [CLOTRIMAZOLE]
- inhibition (INH) [9]: Active

Compound: Cc1ccc(NC(=O)c2ccc(CN3CCN(C)CC3)cc2)cc1Nc1nccc(-c2cccnc2)n1
- inhibition [4]: Active

Compound: CN(C)CCC=C1c2ccccc2COc2ccccc21
- inhibition [4]: Active

Compound: CCc1c(C)[nH]c2c1C(=O)C(CN1CCOCC1)CC2 (stereo not given)
- inhibition [4]: Active

Compound: c1ccc(-c2ccc(C(c3ccccc3)n3ccnc3)cc2)cc1 (stereo not given) [BIFONAZOLE]
- inhibition (INH) [9]: Active

Compound: Clc1ccccc1CNC[C@H]1CC[C@H](CNCc2ccccc2Cl)CC1
- Activity (N2a [7]): Active
- Activity (N2a [8]): Active

Compound: CCN(CC)CCOc1ccc(C(O)(Cc2ccc(Cl)cc2)c2ccc(C)cc2)cc1 (stereo not given)
- inhibition [4]: Active
- inhibition [1]: Active

Compound: CC[C@H](C)C(=O)O[C@H]1CCC=C2C=C[C@H](C)[C@H](CC[C@@H]3C[C@@H](O)CC(=O)O3)[C@H]21
- 7-DHC decrease call (active/inactive) [6]: Active

Compound: O=C(O)C[C@H](O)C[C@H](O)/C=C/c1c(C2CC2)nc2ccccc2c1-c1ccc(F)cc1
- 7-DHC decrease call (active/inactive) [6]: Active
- Activity (decrease in 7-DHC levels) [10]: Active
- Decrease in 7-DHC levels (active/inactive call) [11]: Active

Compound: OCCOCCN1CCN(C(c2ccccc2)c2ccc(Cl)cc2)CC1 (stereo not given)
- inhibition [1]: Active

Compound: CCC(C)(C)C(=O)O[C@H]1C[C@@H](C)C=C2C=C[C@H](C)[C@H](CC[C@@H]3C[C@@H](O)CC(=O)O3)[C@H]21
- 7-DHC decrease call (active/inactive) [6]: Active
